Screening results: PubChem, several laboratories
iPSC survival up = enhancers of single-cell hiPSC survival, primary screen, ATPlite luminescence. AID 602274, 2012. 360,000 compounds, 0.044% hits. survival enhancement, % at 20 µM. 100% = ROCK inhibitor wells, 0% = DMSO; in the data active means survival enhancement above about 18%;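 further: cells exposed to compounds for 16 hours before the ATP read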
PREPL inh = PREPL enzyme inhibitors, primary screen, biochemical, fluorescence polarization; AID 2751, 2010; 320,000 compounds, 0.68% hits; Prolyl endopeptidase-like (Homo sapiens), Q4J6C6; inhibition, % at 5.96 µM; recombinant PREPL, fluorescence polarization activity-based probe; in the data active means inhibition above about 43%
Target sequence (Q4J6C6 whole entry, looked up): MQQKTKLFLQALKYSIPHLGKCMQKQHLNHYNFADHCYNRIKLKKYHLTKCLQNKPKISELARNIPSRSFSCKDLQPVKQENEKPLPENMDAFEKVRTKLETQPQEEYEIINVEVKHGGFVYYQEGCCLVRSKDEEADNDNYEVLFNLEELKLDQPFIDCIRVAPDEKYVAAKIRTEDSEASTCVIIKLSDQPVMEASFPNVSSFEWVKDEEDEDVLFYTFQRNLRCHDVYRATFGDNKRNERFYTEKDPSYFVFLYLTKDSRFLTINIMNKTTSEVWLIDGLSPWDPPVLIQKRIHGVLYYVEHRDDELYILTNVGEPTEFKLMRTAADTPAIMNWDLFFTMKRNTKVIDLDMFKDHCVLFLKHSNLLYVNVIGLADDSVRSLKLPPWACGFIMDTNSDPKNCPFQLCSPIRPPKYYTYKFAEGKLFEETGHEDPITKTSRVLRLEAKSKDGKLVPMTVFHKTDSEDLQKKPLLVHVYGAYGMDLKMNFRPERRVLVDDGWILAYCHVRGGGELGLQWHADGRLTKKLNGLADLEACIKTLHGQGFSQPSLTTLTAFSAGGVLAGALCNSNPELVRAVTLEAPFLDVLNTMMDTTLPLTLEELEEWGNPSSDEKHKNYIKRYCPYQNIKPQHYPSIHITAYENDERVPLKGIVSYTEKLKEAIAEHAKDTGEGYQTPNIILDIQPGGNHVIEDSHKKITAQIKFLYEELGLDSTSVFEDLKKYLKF
MT1-MMP act inh = blockers of MT1-MMP proenzyme processing, primary screen, HT1080 RFP-PRO-GFP cells, GFP/RFP fluorescence. Matrix metalloproteinase-14 (Homo sapiens), P50281. GFP/RFP ratio fluorescence, overnight; percent of plate control window, DMSO zero. GFP/RFP ratio change, % at 20 µM. 360,000 compounds, 0.061% hits;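 active means GFP/RFP ratio change of at least 30% with cell ATP level not reduced by more than half and red fluorescence within 50% of control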
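Assay system: HT1080 cells carrying an RFP-PRO-GFP reporter | Dosing: Single dose of 20 µM compound, 1% DMSO final | Incubation: Cells overnight before dosing, compound overnight, 37 °C, 5% CO2 | Evaluation: GFP/RFP fluorescence ratio | Control set: DMSO and RFP-L50D-GFP cell wells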
SKN-1 inh = suppressors of acrylamide-induced Pgst-4::GFP reporter in worms, primary screen, SKN-1 inhibitor project, whole organism, uHTS, GFP/RFP fluorescence ratio, strain VP596 | AID 624304, 2012 | C. elegans VP596 Pgst-4::GFP/RFP ratio, 24 h | 360,000 compounds, 0.49% hits | inhibition, % at 21.8 µM;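 active means interference check ratio from 0.5 to 1.5 plus GFP to RFP signal ratio inhibition reaching or exceeding a fixed threshold, cut at about 30% in these data, passing the limit was not always enough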
TbMetRS inhib = T. brucei MetRS inhibitors, primary screen, biochemical, luminescence; 360,000 compounds, 0.4% hits; AID 624268, 2012; inhibition, % at 11.9 µM; methionyl-tRNA synthetase (Trypanosoma brucei brucei); purified T. brucei MetRS, ATP depletion, Kinase-Glo luminescence;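 active means inhibition above a per-plate cutoff of the control wells' mean inhibition plus 3 SD, cut at about 5.5% in these data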
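assay system = parasite MetRS enzyme | timing = 15 min preincubation, 2 h reaction, all 25 °C | evaluation = percent inhibition relative to median high and low control wells | medium = HEPES buffer containing pyrophosphatase, BSA, spermine, DTT | compound = single dose, 11.9 µM final nominal, 0.9% final DMSO | detection = Kinase-Glo luminescence, ATP depletion format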
eLon inh = inhibitors of E. coli Lon protease, primary screen, biochemical, fluorescence polarization; AID 602123, 2011; 360,000 compounds, 0.42% hits; inhibition, % at 7.94 µM; P0A9M0; purified E. coli Lon protease; in the data active means inhibition above about 13%, passing the limit was not always enough
MT1-MMP act val = MT1-MMP activation inhibitors, hit retest, confirmation, single concentration, fluorescence, HT1080 RFP-PRO-GFP cells | inhibition, % at 20 µM | shares compounds with MT1-MMP act inh | 200 compounds, 10% hits | GFP and RFP fluorescence ratio, overnight;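 active means inhibition of at least 50% in the primary cell screen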
A number is an active result; . = inactive; / = no result given. Only some compounds are listed: those with a hit (about 1.8% of all), similar ones and a draw of the others.

SMILES | iPSC survival up | PREPL inh | MT1-MMP act inh | SKN-1 inh | TbMetRS inhib | eLon inh | MT1-MMP act val
COc1ccccc1C(=O)NC(=S)/C=C1/N(C)c2ccccc2C1(C)C | . | . | 55 | . | . | . | .
COc1cc(NS(=O)(=O)c2ccc(C)cc2)c2c(c1N)C(=O)c1ccccc1C2=O | . | / | 47 | 36 | . | . | .
CC(=O)Nc1ccc(S(=O)(=O)Nc2nc3ccccc3nc2Nc2ccc(O)cc2)cc1 | . | . | . | . | . | . | /
O=C(CCCN1C(=O)c2ccccc2C1=O)N1CCc2ccccc2C1 | . | . | . | . | . | . | /
O=C(CSCc1ccc(Cl)cc1)N1CCOCC1 | . | . | . | . | . | . | /
CC1CCCCN1C(=O)CSc1nc2ncccc2[nH]1 (centres undefined) | . | . | . | . | . | . | /
COC(=O)c1ccc2c(c1)C(C)(C)C(/C=C/c1ccc(OC)c(OC)c1OC)=[N+]2C | . | . | 50.7 | 45.9 | . | . | .
Nc1ccc(-c2nc3ccccc3o2)cc1 | . | . | . | . | . | . | /
O=[N+]([O-])c1ccc(N2CCCCC2)s1 | . | . | 32 | . | . | . | .
CC(=O)Nc1nc2c(s1)CCc1ccccc1-2 | . | . | . | . | . | . | /
Cc1cccc[n+]1CC(=O)/C=C1\N(C)c2ccccc2C1(C)C | . | . | 41.3 | . | . | . | .
CN(c1cc2c(c3c1ccn3C)C1CCC2C1)C1CCCCC1 (centres undefined) | . | / | 34.9 | . | . | . | .
CCOC(=O)c1[nH]c2ccc(OC)cc2c1NC(=O)CCN1CCSCC1 | . | . | . | . | . | . | /
CC(NC(=O)CCc1ccccc1)c1ccc2c(c1)OCO2 (centres undefined) | . | . | . | . | . | . | /
O=Cc1cc2ccccc2nc1SCc1ccc(Cl)cc1 | . | . | . | . | . | . | /
CCC(C)(C)c1nnc(NC(=O)c2cccc([N+](=O)[O-])c2)s1 | . | . | . | . | . | . | /
CC(=O)c1cccc(NC(=O)C(C)OC(=O)c2cccc(S(=O)(=O)N3CCN(C)CC3)c2)c1 (centres undefined) | . | . | . | . | . | . | /
O=[N+]([O-])c1cc(Br)c(O)c(C=Nc2ccc(N3CCOCC3)cc2)c1 | . | . | 40.5 | . | . | . | .
CCc1ccc(CNCCNCC(C)O)cc1 (centres undefined) | . | . | . | . | . | . | /
COc1ccc2nc(NC(C)=O)sc2c1 | . | . | . | . | . | . | /
CCCS(=O)(=O)NCc1ccc2c(c1)cc(C)n2C | . | . | 34 | 53 | . | . | .
CCCCC(=O)NCc1ccc2c(c1)cc(C)n2C | . | . | 47 | 50 | . | . | .
CSC1=NSC2=NC(=O)/C(=C\c3cccs3)C(=N)N12 | . | . | 35 | . | . | . | .
CCn1c2ccccc2nc2cc3c(cc21)c(Cl)c(=O)c1ccccc13 | . | / | 35.7 | . | . | . | .
CN1/C(=C/C=C/c2n(C)c3cc([N+](=O)[O-])c([N+](=O)[O-])cc3[n+]2C)C(C)(C)c2ccccc21 | . | / | 97 | 57 | . | . | 94
SMILES | iPSC survival up | PREPL inh | MT1-MMP act inh | SKN-1 inh | TbMetRS inhib | eLon inh | MT1-MMP act val
C[C@H](CO)N1C[C@H](C)[C@@H](CN(C)S(=O)(=O)c2ccc(F)cc2)Oc2ccc(NC(=O)CCN3CCOCC3)cc2C1=O | . | . | 32 | . | . | . | .
CN(C)/C=C/c1oc2ccc(O)cc2c1[N+](=O)[O-] | . | . | 58 | . | . | . | 51
CCC1CCCN1Cn1cnc2c([nH]c3ccc(C)cc32)c1=O (centres undefined) | . | . | . | . | . | . | /
Cc1ccc2cc(NC(=O)c3ccc(C(C)(C)C)cc3)ccc2n1 | . | . | . | . | . | . | /
COc1ccc(OC)c(C2c3[nH]c4ccccc4c3C[C@H]3C(=O)N(C4CC4)CC(=O)N23)c1 (some centres undefined) | . | . | . | . | . | . | /
CCN1C(=O)/C(=C2\C=Cc3ccccc3N2CC)SC1=S | . | . | 99 | . | . | . | .
COc1ccccc1NC(=S)NCc1ccc2c(c1)cc(C)n2C | . | . | 41 | . | . | . | .
CCN1C(c2ccccc2)=C(c2ccccc2)S/C1=C/C=C1\SC(=S)N(C)C1=O | . | / | . | . | . | . | /
O=C(c1cc(C2CC2)nn1-c1ccccc1)N1CCN(Cc2ccccc2)CC1 | . | / | . | . | . | . | /
N#CC(C#N)=NNc1ccc([N+](=O)[O-])cc1 | . | . | 33 | 90 | . | . | .
N#CCCN1CCCc2cc(N=Nc3ccc(C(F)(F)F)cc3)ccc21 | . | . | 32 | . | . | . | .
Cc1cc(C)n(CCNC(=O)[C@H]2O[C@@H](n3cnc4c(N)ncnc43)[C@H](O)[C@@H]2O)n1 | . | / | . | . | . | . | /
OC(c1cccc(F)c1)c1ncc(-c2ccc3ccccc3c2)[nH]1 (centres undefined) | . | / | . | . | . | . | /
COc1ccc(Br)cc1CNc1ccc(O)cc1 | . | . | 52 | . | . | . | .
CCCCCC(=O)N1C[C@@H](n2cc(C3CC3)nn2)[C@H](O)C[C@@H]1c1ccccc1 | . | / | . | . | . | . | /
Cc1cc2cc(CNC(=S)NCc3ccccc3)ccc2n1C | . | . | 46 | 36 | . | . | .
COc1ccc(OC)c(NC(=O)c2ccc(CN3CCOCC3)cc2)c1 | . | . | . | . | . | . | /
C/C(=N\NS(=O)(=O)c1ccccc1)c1ccc2c(c1)OCO2 | . | . | . | . | . | . | /
O=C(COC(=O)CCC1CCCC1)Nc1cccc(S(=O)(=O)N2CCOCC2)c1 | . | . | . | . | . | . | /
CCC(=O)N1CCC1(C)C(=O)Nc1ccc(F)cc1 (centres undefined) | . | / | 34 | . | . | . | .
CCOc1ccccc1C1C(C#N)=C(N)Oc2cc(N)ccc21 (centres undefined) | . | . | . | . | . | . | /
